Activity calls are given as the source filed them. No cut-off for these calls is given here.
Experiments:
MCF7 [1] = assay: Induction of cell cycle arrest in human MCF7 cells assessed as increase in 2n cell population measured upto 5000 nM measured for 2 to 7 days by propidium iodide staining based flow cytometric analysis; type: functional; conditions: time 2-7 day
Z-138 [2] = assay: Induction of cell cycle arrest in human Z138 cells assessed as accumulation of cells at G1 phase cells measured upto 1000 nM by propidium iodide staining based flow cytometric analysis; type: functional; conditions: time 1-10 day, TDE = time-dependent effect
Z-138 [3] = assay: Antitumor activity against human Z138 cells xenografted in mouse at 25 to 50 mg/kg, po qd measured at 14 to 21 days; type: functional, organism-based; conditions: dose lower […], dose upper 50.0 mg/kg, time 14-21 day
Detroit 562 = assay: Antiproliferative activity against human Detroit 562 cells assessed as cell growth inhibition incubated for 10 days; type: functional; conditions: Detroit 562, 240 h, time 10 day
Summary of the method: (§1)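 Outsourced panel run in 384-well plates. Cells were grown in RPMI-1640/10% FBS or a special medium at 37°C, 5% CO2. Compound was added 24 h after seeding as a 10-point, 3.16-fold series in 0.1% DMSO. Medium was refreshed and cells re-dosed at 168 h, with a time-zero plate kept. At 240 h cells were fixed, nuclei stained and imaged. gIC50 is growth midway between untreated and time zero, from a 4-parameter fit.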

EB-3 = assay: Antiproliferative activity against human EB-3 cells assessed as cell growth inhibition incubated for 10 days; type: functional; conditions: EB-3, 240 h, time 10 day; summary of the method: as §1
HT = assay: Antiproliferative activity against human HT cells assessed as cell growth inhibition incubated for 10 days; type: functional; conditions: 240 h, time 10 day; summary of the method: as §1
OVCAR-3 = assay: Antiproliferative activity against human OVCAR-3 cells assessed as cell growth inhibition incubated for 10 days; type: functional; conditions: OVCAR-3, 240 h, time 10 day
A-375 = assay: Antiproliferative activity against human A-375 cells assessed as cell growth inhibition incubated for 10 days; type: functional; conditions: A-375, 240 h, time 10 day
Summary of the method: (§2)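 Cells kept in RPMI-1640 with 10% FBS, 2 mM L-alanyl-L-glutamine and 1 mM Na pyruvate (or a special medium) at 37°C, 5% CO2. Compound added 24 h after seeding, 10 concentrations in 3.16-fold dilution, 0.1% DMSO final. Medium replaced and cells re-dosed at 168 h; 240 h incubation. Nuclei fixed, dye-stained and imaged. gIC50 = growth midway between untreated and time-zero cell counts, from a 4-parameter fit.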

SW1417 = assay: Antiproliferative activity against human SW1417 cells assessed as cell growth inhibition incubated for 10 days; type: functional; conditions: SW1417, 240 h, time 10 day
SCC-4 = assay: Antiproliferative activity against human SCC-4 cells assessed as cell growth inhibition incubated for 10 days; type: functional; conditions: SCC-4, 240 h, time 10 day
HCT-15 = assay: Antiproliferative activity against human HCT-15 cells assessed as cell growth inhibition incubated for 10 days; type: functional; conditions: HCT-15, 240 h, time 10 day; summary of the method: as §1
OE19 = assay: Antiproliferative activity against human OE19 cells assessed as cell growth inhibition incubated for 10 days; type: functional; conditions: OE19, 240 h, time 10 day
DMS-273 = assay: Antiproliferative activity against human DMS-273 cells assessed as cell growth inhibition incubated for 10 days; type: functional; conditions: DMS-273, 240 h, time 10 day; summary of the method: as §1
COLO-829 = assay: Antiproliferative activity against human COLO-829 cells assessed as cell growth inhibition incubated for 10 days; type: functional; conditions: COLO-829, 240 h, time 10 day; summary of the method: as §2
RD = assay: Antiproliferative activity against human RD cells assessed as cell growth inhibition incubated for 10 days; type: functional; conditions: 240 h, time 10 day
SiHa = assay: Antiproliferative activity against human SiHa cells assessed as cell growth inhibition incubated for 10 days; type: functional; conditions: 240 h, time 10 day
SW 962 = assay: Antiproliferative activity against human SW 962 cells assessed as cell growth inhibition incubated for 10 days; type: functional; conditions: SW 962, 240 h, time 10 day
Hs746T = assay: Antiproliferative activity against human Hs746T cells assessed as cell growth inhibition incubated for 10 days; type: functional; conditions: 240 h, time 10 day
Summary of the method: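 Eurofins panel, 384-well. Cells kept in RPMI-1640 with 10% FBS, 2 mM L-alanyl-L-glutamine and 1 mM Na pyruvate, or in a special medium, at 37°C under 5% CO2. Compound added 24 h after seeding as 10 concentrations in 3.16-fold steps, 0.1% DMSO final. Medium replaced and compound re-dosed at 168 h. After 240 h, cells fixed and nuclei stained for imaging. gIC50 = growth midway between untreated cells and time-zero count.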

Z-138 [4] = assay: Induction of cell cycle arrest in human Z138 cells expressing full length MDM4 assessed as accumulation of cells at G1 phase at 500 nM incubated for 4 days; type: functional, cell-based; conditions: time 4.0 day
[5] = molecular target: Protein arginine N-methyltransferase 5 (Homo sapiens) (UniProt O14744); assay: Inhibition of PRMT5 in human Z138 cells expressing full length MDM4 at 1 to 100000 nM incubated for 3 to 6 days; type: cell-based; conditions: dose 1-100000 nM, time 3-6 day
Sequence of Protein arginine N-methyltransferase 5 (Homo sapiens) (O14744 whole entry): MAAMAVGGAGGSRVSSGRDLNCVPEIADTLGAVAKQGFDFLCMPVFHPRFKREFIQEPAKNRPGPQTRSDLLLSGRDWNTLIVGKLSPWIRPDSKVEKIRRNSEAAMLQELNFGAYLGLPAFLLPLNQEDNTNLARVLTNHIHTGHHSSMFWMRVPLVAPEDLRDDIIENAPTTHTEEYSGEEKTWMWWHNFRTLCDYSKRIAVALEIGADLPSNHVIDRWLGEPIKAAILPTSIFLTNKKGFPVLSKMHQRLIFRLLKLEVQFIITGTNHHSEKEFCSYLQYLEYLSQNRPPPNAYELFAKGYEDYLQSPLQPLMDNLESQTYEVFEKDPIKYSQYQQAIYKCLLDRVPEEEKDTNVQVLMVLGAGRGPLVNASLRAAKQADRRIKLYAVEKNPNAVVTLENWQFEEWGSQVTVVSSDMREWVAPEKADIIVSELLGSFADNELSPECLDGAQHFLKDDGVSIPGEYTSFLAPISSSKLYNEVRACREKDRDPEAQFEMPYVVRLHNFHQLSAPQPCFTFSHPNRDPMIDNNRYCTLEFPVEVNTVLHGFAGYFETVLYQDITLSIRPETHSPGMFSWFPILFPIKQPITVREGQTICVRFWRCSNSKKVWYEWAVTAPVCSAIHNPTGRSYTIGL

MCF7 [6] = assay: Antiproliferative activity against human MCF7 cells assessed as cell growth inhibition incubated for 6 days by celltiter-glo assay; type: functional; conditions: MCF7, 144 h, time 6 day
Summary of the method: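 Cells seeded in 384-well plates at an optimized density and held 24 h. CellTiter-Glo luminescence read at Day 0 and Day 6. Four-parameter fit. gIC50 = midpoint of the growth window between DMSO and T0. Curves required ≥1.5 population doublings.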

A 172 = assay: Antiproliferative activity against human A-172 cells assessed as cell growth inhibition incubated for 6 days by celltiter-glo assay; type: functional; conditions: A 172, 144 h, time 6 day
HeLa = assay: Antiproliferative activity against human HeLa cells assessed as cell growth inhibition incubated for 10 days; type: functional; conditions: 240 h, time 10 day; summary of the method: as §1
NCI-H747 = assay: Antiproliferative activity against human NCI-H747 cells assessed as cell growth inhibition incubated for 10 days; type: functional; conditions: NCI-H747, 240 h, time 10 day
[7] = molecular target: Protein arginine N-methyltransferase 5 (Homo sapiens) (UniProt O14744); assay: Inhibition of PRMT5 in human Z138 cells expressing full length MDM4 assessed as effect on p53 level at 1 uM incubated for 4 days by Western blot analysis; type: cell-based; conditions: time 4.0 day
RPMI-7951 = assay: Antiproliferative activity against human RPMI-7951 cells assessed as cell growth inhibition incubated for 10 days; type: functional; conditions: RPMI-7951, 240 h, time 10 day
SAOS-2 = assay: Antiproliferative activity against human SAOS-2 cells assessed as cell growth inhibition incubated for 10 days; type: functional; conditions: SAOS-2, 240 h, time 10 day
HPAF-II = assay: Antiproliferative activity against human HPAF-II cells assessed as cell growth inhibition incubated for 10 days; type: functional; conditions: 240 h, time 10 day; summary of the method: as §1
Calu-1 = assay: Antiproliferative activity against human Calu-1 cells assessed as cell growth inhibition incubated for 10 days; type: functional; conditions: Calu-1, 240 h, time 10 day; summary of the method: as §1
[8] = molecular target: Protein arginine N-methyltransferase 5 (Homo sapiens) (UniProt O14744); assay: Inhibition of PRMT5 in human Z138 cells assessed as effect on hnRNP level by measuring fold change by LC-MS/MS analysis relative to control; type: cell-based
CAPAN-1 = assay: Antiproliferative activity against human CAPAN-1 cells assessed as cell growth inhibition incubated for 10 days; type: functional; conditions: CAPAN-1, 240 h, time 10 day; summary of the method: as §2

CC(=O)N1CCC(Nc2cc(C(=O)NC[C@H](O)CN3CCc4ccccc4C3)ncn2)CC1 [PEMRAMETOSTAT]
Activity (MCF7 [1]): Active
Activity (Z-138 [2]): Tde
Activity (Z-138 [3]): Active

O=C(NC[C@H](O)CN1CCc2ccccc2C1)c1ccnc(NC2CCC2)c1
GI50 (Detroit 562): 104 nM
GI50 (EB-3): 299 nM
GI50 (HT): 206 nM
GI50 (OVCAR-3): 51.4 nM
GI50 (A-375): 79.6 nM
GI50 (SW1417): 773 nM
GI50 (SCC-4): 286 nM
GI50 (HCT-15): 68.4 nM
GI50 (OE19): 98 nM
GI50 (DMS-273): 298 nM
GI50 (COLO-829): 54.4 nM
GI50 (RD): 639 nM
GI50 (SiHa): 2510 nM
GI50 (SW 962): 203 nM
GI50 (Hs746T): 171 nM
Activity (Z-138 [4]): Active
inhibition [5]: inactive
GI50 (MCF7 [6]): 215 nM
GI50 (A 172): 590 nM
GI50 (HeLa): 230 nM
GI50 (NCI-H747): 2580 nM
inhibition [7]: inactive
GI50 (RPMI-7951): 44.2 nM
GI50 (SAOS-2): 48.2 nM
GI50 (HPAF-II): 154 nM
GI50 (Calu-1): 3.05 µM
fold change (FC) [8]: -5.3
GI50 (CAPAN-1): 370 nM
